Results gathered from unrelated publications.
Protocols differ between the studies behind these lines. pEC50, pIC50: −log10 of the molar value.

`O=C(NC(=S)Nc1nccs1)c1ccco1` gave a pIC50 of 4.91 (Leishmania tropica; parasite growth, resazurin; promastigote).
`N#Cc1c(-c2ccc(OCc3ccccc3)cc2)c(C(N)=O)c(N)n(N)c1=O` gave an inhibition zone of 16 mm (Saccharomyces cerevisiae; microbial growth, well diffusion; ATCC9763; 500 µg/mL).
With `O=C(NC(=S)Nc1ccccc1O)c1ccco1` the pIC50 was 5.38 (Leishmania tropica; parasite growth, resazurin; promastigote).
The inhibition zone of `CN(C)c1ccc(-c2c(C(N)=S)c(N)n(N)c(=O)c2C#N)cc1` is reported as 14 mm (Saccharomyces cerevisiae; microbial growth, well diffusion; ATCC9763; 500 µg/mL).
The GI50 of `O=C(NO)c1ccc(CNc2nc3cccc(-c4ccc5c(c4)OCO5)n3n2)cc1` is reported as 470 nM (SF-268; cell growth or viability, SRB).
For `CC(=O)Oc1ccc(-c2c(C(N)=O)c(N)n(N)c(=O)c2C#N)cc1`, the inhibition zone was 9 mm (Saccharomyces cerevisiae; microbial growth, well diffusion; ATCC9763; 500 µg/mL).
The pIC50 of `Nc1ccc(/C=C/C(=O)N2CCc3c(oc4c(-c5ccc(F)cc5)cc(-c5ccc(C(=O)N6C[C@@H]7[C@H](C6)C7(F)F)nn5)cc34)C2)cn1` is reported as < 4.70 (PANC-1; cell growth or viability, CCK-8; 72 h).
`C=CC(=O)NC1CCN(c2ncc3ncnc(Nc4ccc(Oc5ccc6c(c5)ncn6C)c(C)c4)c3n2)CC1` gave a pEC50 of 7.84 (NUGC-4; cell growth or viability).
`O=C(NC(=S)Nc1ccccc1O)c1cccs1` has a pIC50 of 6.54 (Leishmania tropica; parasite growth, resazurin; promastigote).
With `Cc1c(C(=O)O)ccc2c3n(nc12)[C@@H]1[C@H](C3)N(CC2CC2)[C@@]2(C(=O)Nc3cc(Cl)ccc32)[C@H]1c1cccc(Cl)c1F` the pIC50 was 7.92 (NUGC-4; cell growth or viability, resazurin).
The pIC50 of `CCOc1ccc(-c2c(Cc3ccc(OC)cc3)[nH]/c(=N/C(=O)C34CC5CC(CC(C5)C3)C4)n2C)cc1OC` is reported as 4.96 (Hepatitis B virus; viral replication, inhibitor; HePAD38).
With `Nc1ccc(/C=C/C(=O)N2CCc3c(oc4c(-c5ccc(F)cc5)cc(-c5ccc(C(=O)N6CCOCC6)nn5)cc34)C2)cn1` the pIC50 was < 4.70 (PANC-1; cell growth or viability, CCK-8; 72 h).
